Our source for the IC50 values is ChEMBL document CHEMBL1152678, “Synthesis of bis-Schiff bases of isatins and their antiglycation activity” (Bioorg Med Chem, 2009).

The first data set can be described thus: Antiglycation activity assessed as inhibition of BSA-derived advance glycated end product formation after 9 days by spectrophotometry. The data set is classed as physicochemical.
Settings: not given; call rule not given here
Summed up: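 BSA (100 mg/ml) incubated with 14 mM methylglyoxal in 0.1 M phosphate buffer pH 7.4 containing NaN₃ (30 mM), aseptic, 37 °C for 9 days, with or without various concentrations of test compounds (DMSO stocks); triplicate samples. AGE-related fluorescence read; % inhibition = (1 − fluorescence of test/fluorescence of control) × 100.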
For the compound `COc1ccc(/C=N/N=C2\C(=O)Nc3ccc(Cl)cc32)cc1OC`, the IC50 result is recorded as “Not Active”.

On to `O=C1Nc2ccc(Cl)cc2/C1=N/N=C/c1ccc(F)cc1`, for which the IC50 result is on record as “Not Active”.

Regarding `O=C1Nc2ccccc2/C1=N/N=C/c1ccc2ccccc2c1`, the concentration for half-maximal inhibition (IC50) entry is on record as “Not Active”.

Regarding `O=C1Nc2ccccc2/C1=N/N=C/c1ccc(Cl)c(Cl)c1`, the IC50 result is given as “Not Active”.

Consider `CCOc1ccc(/C=N/N=C2\C(=O)Nc3ccccc32)cc1`, for which the IC50 result was “Not Active”.

As to `O=C1Nc2c(Cl)ccc(Cl)c2/C1=N/N=C/c1ccccc1F`, the IC50 result was “Not Active”.

In the case of `O=C1Nc2ccccc2/C1=N/N=C/c1ccc(F)cc1`, the IC50 entry is listed as “Not Active”.

`Cc1ccc(O)c(/C=N/N=C2\C(=O)Nc3ccccc32)c1`: the IC50 entry is “Not Active”.

In the case of `O=C1Nc2ccc(Cl)cc2/C1=N/N=C/c1ccccc1O`, the IC50 result was “Not Active”.

As to `COc1cccc(/C=N/N=C2\C(=O)Nc3c(Cl)ccc(Cl)c32)c1O`, the IC50 entry is on record as “Not Active”.

Staying with this data set, now noted: read-out: IC50.
Regarding `COc1ccc(/C=N/N=C2\C(=O)Nc3c(Cl)ccc(Cl)c32)cc1OC`, the IC50 was found to be 366 µM.

For the compound `O=C1Nc2ccc(Cl)cc2/C1=N/N=C/c1ccc(O)c(O)c1`, the IC50 was 469 µM.

`O=C1Nc2ccccc2/C1=N/N=C/c1cccc2ccccc12`: the IC50 amounted to 380 µM.

For `O=C1Nc2ccccc2/C1=N/N=C/c1ccccc1F`, the IC50 worked out at 362 µM.

For `CN(C)c1ccc(/C=N/N=C2\C(=O)Nc3ccccc32)cc1`, the IC50 came out at 406 µM.

As to `COc1cccc(/C=N/N=C2\C(=O)Nc3ccccc32)c1O`, the IC50 stood at 359 µM.

Consider `O=C1Nc2ccccc2/C1=N/N=C/c1ccccc1[N+](=O)[O-]`, for which the IC50 was 244 µM.

As to `O=C1Nc2ccccc2/C1=N/N=C/c1ccccc1O`, the IC50 came out at 444 µM.

For `O=C1Nc2ccccc2/C1=N/N=C/c1cc(Cl)ccc1O`, the IC50 came out at 634 µM.

Turning to `CCOc1ccccc1/C=N/N=C1\C(=O)Nc2ccccc21`, the IC50 is 416 µM.

Take `O=C1Nc2ccccc2/C1=N/N=C/c1ccc([N+](=O)[O-])cc1`: the IC50 worked out at 258 µM.

As to `O=C1Nc2ccccc2/C1=N/N=C/c1ccc(O)c(O)c1`, the IC50 came to 291 µM.

As for `O=C1Nc2ccccc2/C1=N/N=C/c1ccc(O)cc1`, the IC50 amounted to 313 µM.

`O=C1Nc2ccccc2/C1=N/N=C/c1cccc(O)c1`: the IC50 amounted to 634 µM.

For `COc1ccccc1/C=N/N=C1\C(=O)Nc2ccccc21`, the IC50 came to 458 µM.

In the case of `O=C1Nc2ccccc2/C1=N/N=C/c1cccc(Cl)c1`, the IC50 was 312 µM.

Regarding `O=C1Nc2c(Cl)ccc(Cl)c2/C1=N/N=C/c1ccc2ccccc2c1`, the IC50 was found to be 416 µM.

As to `C[C@@H]1O[C@@H](OC[C@H]2O[C@@H](Oc3c(-c4ccc(O)c(O)c4)oc4cc(O)cc(O)c4c3=O)[C@H](O)[C@@H](O)[C@@H]2O)[C@H](O)[C@H](O)[C@H]1O` [RUTIN], the half-maximal inhibitory concentration (IC50) is 294 µM.

Usually IC50 stands for the concentration at which inhibition is half-maximal.
